Test results taken from ChEMBL document CHEMBL1153478, “Discovery of imidazo[1,2-a]pyridines as potent MCH1R antagonists” (Bioorg Med Chem Lett, 2009).

Key:
[1] = target: T1, Melanin-concentrating hormone receptor 1 (Homo sapiens, UniProt Q99705); assay: Displacement of [125I]MCH from human MCH1 receptor
In short: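 Competition binding on membranes from CHO cells expressing human MCH1R, with [125I]-MCH as radioligand displaced by test compounds; IC50 reported as the mean of 2 experiments.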

Brain = assay: Drug level in Sprague-Dawley rat brain at 10 mg/kg, po after 2 hrs; format: ADME, organism-based; parameters: dose 10 mg/kg, route oral; conditions: in vivo
In short: (§1)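 Single oral dose of 10 mg/kg given to SD rats. Plasma (µM) and brain (nmol/g) levels were measured 2 h after dosing. Values are means of 3 experiments.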

[2] = target: T1, Melanin-concentrating hormone receptor 1; assay: Antagonist activity at human MCH1 receptor expressed in CHO cells assessed as inhibition of MCH-induced intracellular calcium level by FLIPR assay; format: functional, cell-based
[3] = Plasma concentration in Sprague-Dawley rat at 10 mg/kg, po after 2 hrs; format: ADME, organism-based; parameters: dose 10 mg/kg, route oral; in short: as §1

T1 sequence (Q99705 whole entry): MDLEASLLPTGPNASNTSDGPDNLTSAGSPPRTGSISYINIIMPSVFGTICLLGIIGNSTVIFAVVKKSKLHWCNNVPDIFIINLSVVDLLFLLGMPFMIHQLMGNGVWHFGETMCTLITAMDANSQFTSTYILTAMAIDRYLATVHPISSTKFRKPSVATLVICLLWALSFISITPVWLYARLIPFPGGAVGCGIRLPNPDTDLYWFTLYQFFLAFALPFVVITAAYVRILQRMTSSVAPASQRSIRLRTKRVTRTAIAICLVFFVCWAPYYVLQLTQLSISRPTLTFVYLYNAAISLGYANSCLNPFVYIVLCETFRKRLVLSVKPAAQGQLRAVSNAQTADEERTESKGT

Compound `CC(C)(C)c1cn2cc(NC(=O)c3ccc(-c4ccc(C(F)(F)F)cc4)cc3)ccc2n1` has an IC50 [1] of 7.1 nM.
Compound `Cc1c(C2CC2)nc2ccc(NC(=O)c3ccc(-c4cnc(C(F)(F)F)nc4)cc3)cn12` has an IC50 [1] of 160 nM.
With `CCc1c(C2CC2)nc2ccc(NC(=O)c3ccc(-c4ccc(C(F)(F)F)cc4)cc3)cn12` the IC50 [1] was 20 nM.
Compound `CC(=O)N(C)Cc1cn2cc(NC(=O)c3ccc(-c4ccc(C(F)(F)F)cc4)cc3)ccc2n1` has an IC50 [1] of 35 nM.
In the case of `Cc1c(C2CC2)nc2ccc(NC(=O)c3ccc(-c4ccc(F)nc4)cc3)cn12`, the Drug uptake (Brain) is reported as 2.5 nmol/g, the IC50 [2] is reported as 20 nM and the concentration at 2 h [3] is reported as 5 µM. It also gave an IC50 [1] of 4.4 nM.
`Cc1c(C2CC2)nc2ccc(NC(=O)c3ccc(-c4ccccn4)cc3)cn12` showed an IC50 [2] of 26 nM.
`CC(O)c1c(C2CC2)nc2ccc(NC(=O)c3ccc(-c4ccc(C(F)(F)F)cc4)cc3)cn12` (stereo not given) gave an IC50 [1] of 330 nM.
In the case of `CCCc1cn2cc(NC(=O)c3ccc(-c4ccc(C(F)(F)F)cc4)cc3)ccc2n1`, the IC50 [1] is reported as 11 nM.
Compound `CC(O)c1cn2cc(NC(=O)c3ccc(-c4ccc(C(F)(F)F)cc4)cc3)ccc2n1` (stereo not given) has an IC50 [1] of 30 nM.
`O=C(Nc1ccc2nc(C3CC3)cn2c1)c1ccc(-c2ccc(C(F)(F)F)cn2)cc1` gave an IC50 [1] of 8.2 nM.
For `O=C(Nc1ccc2nc(C3CC3)cn2c1)c1ccc(-c2ccccn2)cc1`, the IC50 [1] was 140 nM.
Compound `CC(C)c1cn2cc(NC(=O)c3ccc(-c4ccc(C(F)(F)F)cc4)cc3)ccc2n1` has an IC50 [1] of 5.4 nM.
Compound `O=C(Nc1ccc2nc(C3CC3)cn2c1)c1ccc(-c2ccc(C(F)(F)F)cc2)cc1` has an IC50 [1] of 5.6 nM.
For `Cc1cn2cc(NC(=O)c3ccc(-c4ccc(C(F)(F)F)cc4)cc3)ccc2n1`, the IC50 [1] was 4.6 nM.
`Cc1c(C2CC2)nc2ccc(NC(=O)c3ccc(-c4ccc(F)nc4)nc3)cn12` showed an IC50 [2] of 217 nM and an IC50 [1] of 61 nM.
With `Cc1c(C2CC2)nc2ccc(NC(=O)c3ncc(-c4ccc(F)cc4)cn3)cn12` the IC50 [2] was 29 nM and the IC50 [1] was 6.8 nM.
In the case of `Cc1c(C2CC2)nc2ccc(NC(=O)c3ccc(-c4ccc(F)cn4)cc3)cn12`, the IC50 [2] is reported as 90 nM and the IC50 [1] is reported as 5.4 nM.
`Cc1c(C2CC2)nc2ccc(NC(=O)c3ccc(-c4ccc(F)nc4)cn3)cn12` showed an IC50 [2] of 121 nM and an IC50 [1] of 44 nM.
For `CC(C)(O)c1cn2cc(NC(=O)c3ccc(-c4ccc(C(F)(F)F)cc4)cc3)ccc2n1`, the IC50 [1] was 17 nM.
`Cc1c(C2CC2)nc2ccc(NC(=O)c3ccc(-c4ccc(F)cc4)cn3)cn12` gave an IC50 [2] of 59 nM.
In the case of `O=C(Nc1ccc2nccn2c1)c1ccc(-c2ccc(C(F)(F)F)cc2)cc1`, the IC50 [1] is reported as 300 nM.
Compound `CC(=O)c1c(C2CC2)nc2ccc(NC(=O)c3ccc(-c4ccc(C(F)(F)F)cc4)cc3)cn12` has an IC50 [1] of 320 nM.
For `Cc1c(C2CC2)nc2ccc(NC(=O)c3ccc(-c4ccc(C(F)(F)F)cn4)cc3)cn12`, the Drug uptake (Brain) was 1.6 nmol/g, the IC50 [2] was 1000 nM and the concentration at 2 h [3] was 1.4 µM. For the same compound, the IC50 [1] was 3.5 nM.
With `O=C(Nc1ccc2nc(C3CC3)c(C3CC3)n2c1)c1ccc(-c2ccc(C(F)(F)F)cc2)cc1` the IC50 [1] was 260 nM.
`O=C(Nc1ccc2nc(C3CC3)c(CO)n2c1)c1ccc(-c2ccc(C(F)(F)F)cc2)cc1` gave an IC50 [1] of 11 nM.
For `Cc1c(C2CC2)nc2ccc(NC(=O)c3ccc(-c4ccc(F)cc4)nc3)cn12`, the IC50 [2] was 94 nM and the IC50 [1] was 4 nM.
`CCOC(=O)c1cn2cc(NC(=O)c3ccc(-c4ccc(C(F)(F)F)cc4)cc3)ccc2n1` gave an IC50 [1] greater than 1000 nM.
Work on `COc1ccc(-c2ccc(C(=O)Nc3ccc4nc(C5CC5)c(C)n4c3)cc2)nc1` yielded an IC50 [2] of 122 nM and an IC50 [1] of 6 nM.
`O=C(Nc1ccc2nc(CO)cn2c1)c1ccc(-c2ccc(C(F)(F)F)cc2)cc1` showed an IC50 [1] of 130 nM.
`Cc1c(C2CC2)nc2ccc(NC(=O)c3ncc(-c4ccc(F)nc4)cn3)cn12` gave an IC50 [2] of 164 nM and an IC50 [1] of 102 nM.
In the case of `Cc1c(C2CC2)nc2ccc(NC(=O)c3ccc(-c4ccc(C(F)(F)F)cc4)cc3)cn12`, the IC50 [1] is reported as 4.8 nM.
`Cc1ccc(-c2ccc(C(=O)Nc3ccc4nc(C5CC5)c(C)n4c3)cc2)nc1` showed an IC50 [2] of 85 nM and an IC50 [1] of 4.8 nM.
For `Cc1c(C2CC2)nc2ccc(NC(=O)c3ccc(-c4ccc(S(C)(=O)=O)cn4)cc3)cn12`, the IC50 [2] was 94 nM and the IC50 [1] was 48 nM.
For `CN(C)Cc1cn2cc(NC(=O)c3ccc(-c4ccc(C(F)(F)F)cc4)cc3)ccc2n1`, the IC50 [1] was 83 nM.
In the case of `Cc1c(C2CC2)nc2ccc(NC(=O)c3cnc(-c4ccc(F)cc4)cn3)cn12`, the IC50 [2] is reported as 70 nM and the IC50 [1] is reported as 2.5 nM.
Compound `Cc1c(C2CC2)nc2ccc(NC(=O)c3ccc(-c4ccc(Cl)cn4)cc3)cn12` has an IC50 [2] of 100 nM and an IC50 [1] of 2.2 nM.
With `Cc1c(C2CC2)nc2ccc(NC(=O)c3ccc(-c4ccc(C(F)(F)F)nc4)cc3)cn12` the IC50 [2] was 109 nM and the IC50 [1] was 4 nM.
